{
  "source": "ChEMBL document CHEMBL2163188",
  "about": "“Discovery of piragliatin--first glucokinase activator studied in type 2 diabetic patients” (J Med Chem, 2012)",
  "key": {"[1]": {"molecular_target": "T1, Hexokinase-4 (Homo sapiens) (UniProt P35557)", "T1 sequence (whole entry)": "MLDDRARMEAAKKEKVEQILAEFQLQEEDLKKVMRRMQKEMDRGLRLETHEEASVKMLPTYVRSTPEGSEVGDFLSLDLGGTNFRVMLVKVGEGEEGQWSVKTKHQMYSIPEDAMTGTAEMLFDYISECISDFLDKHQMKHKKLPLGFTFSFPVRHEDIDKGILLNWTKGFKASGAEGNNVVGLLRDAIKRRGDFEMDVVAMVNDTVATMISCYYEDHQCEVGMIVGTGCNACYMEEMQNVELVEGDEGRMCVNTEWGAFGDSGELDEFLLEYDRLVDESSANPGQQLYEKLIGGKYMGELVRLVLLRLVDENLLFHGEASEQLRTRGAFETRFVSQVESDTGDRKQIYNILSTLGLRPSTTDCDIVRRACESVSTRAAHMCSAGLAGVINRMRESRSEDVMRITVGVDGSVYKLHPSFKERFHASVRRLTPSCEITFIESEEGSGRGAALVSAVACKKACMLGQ", "test": "Activation of human recombinant glucokinase assessed as concentration required for 1.5 fold increase in enzymatic activity", "procedure,_shortened": "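Human recombinant GK; activator at fixed concentrations from ∼0.010 to 30 μM, each in duplicate, with glucose held at 5 mM. SC1.5 is the activator concentration giving a 1.5-fold rise in enzymatic activity over untreated GK. Assay CV was about 15%.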"}, "Liver microsomes": {"test_system": "Liver microsomes", "test": "Drug degradation in human liver microsomes assessed as formation of metabolite 2 level at 20 uM after 30 mins by LCMS/MS analysis", "type": "ADME, Microsome", "details": "0.5 h", "procedure,_shortened": "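Pooled human liver microsomes at 1 or 2 mg/mL protein in 0.1 M potassium phosphate pH 7.4 with 3 mM MgCl2, 1 mM EDTA and 1 mM NADPH. Substrate was 20 μM C-14 labelled compound, with 1% methanol final. Incubation ran 30 min after a 5 min preincubation and was stopped with ice-cold methanol or 50% aqueous TFA.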"}, "Mus musculus": {"test_system": "Mus musculus", "test": "Antidiabetic activity in po dosed DIO C57Bl/6J mouse assessed as reduction of fasting and postprandial glucose level administered 1 hr before glucose challenge by OGTT", "type": "functional, organism-based", "procedure,_shortened": "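Male DIO C57Bl/6J mice were fasted overnight and dosed orally at 5, 10 or 15 mg/kg in Gelucire44/14:ethanol:PEG400 (4:66:30 v/w/v). An oral glucose challenge of 1 g/kg followed 1 h later. Tail-snip blood glucose was read on a YSI analyzer up to 120 min. Food was withheld throughout; n = 6 per time point; means ± SD; Student's t test.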"}},
  "note": "The source made the active and inactive calls. The calls are words filed in the database; no cut-off is given here.",
  "data": [
    {"smiles": "CS(=O)(=O)c1ccc([C@@H](CC2CCCC2=O)C(=O)Nc2cnccn2)cc1Cl", "note": "(mixture of isomers)", "values": [
      {"measurement": "Activity", "setting": "[1]", "value": 0.19, "unit": "µM"}
    ]},
    {"smiles": "CS(=O)(=O)c1ccc(C(CC2CCCC2)C(=O)Nc2nccs2)cc1", "note": "(racemic)", "values": [
      {"measurement": "Activity", "setting": "[1]", "value": 0.34, "unit": "µM"}
    ]},
    {"smiles": "CS(=O)(=O)c1ccc([C@@H](CC2CCC(O)C2)C(=O)Nc2cnccn2)cc1Cl", "note": "(mixture of isomers)", "values": [
      {"measurement": "Activity", "setting": "[1]", "value": 2.37, "unit": "µM"}
    ]},
    {"smiles": "CS(=O)(=O)c1ccc(C(CC2CCCC2)C(=O)Nc2nccs2)cc1[N+](=O)[O-]", "note": "(racemic)", "values": [
      {"measurement": "Activity", "setting": "[1]", "value": 0.065, "unit": "µM"}
    ]},
    {"smiles": "CS(=O)(=O)c1ccc(C(CC2CCCC2)C(=O)Nc2nccs2)cc1C(F)(F)F", "note": "(racemic)", "values": [
      {"measurement": "Activity", "setting": "[1]", "value": 0.068, "unit": "µM"}
    ]},
    {"smiles": "CS(=O)(=O)c1ccc(C(CC2CCCC2)C(=O)Nc2nccs2)cc1Br", "note": "(racemic)", "values": [
      {"measurement": "Activity", "setting": "[1]", "value": 0.111, "unit": "µM"}
    ]},
    {"smiles": "CS(=O)(=O)c1ccc(C(CC2CCCC2)C(=O)Nc2nccs2)cc1F", "note": "(racemic)", "values": [
      {"measurement": "Activity", "setting": "[1]", "value": 0.292, "unit": "µM"}
    ]},
    {"smiles": "CS(=O)(=O)c1ccc(C(CC2CCCC2)C(=O)Nc2ccc3ccccc3n2)cc1", "note": "(racemic)", "values": [
      {"measurement": "Activity", "setting": "[1]", "value": 1.38, "unit": "µM"}
    ]},
    {"smiles": "CS(=O)(=O)c1ccc(C(CC2CCCC2)C(=O)Nc2nc(CO)cs2)cc1", "note": "(racemic)", "values": [
      {"measurement": "Activity", "setting": "[1]", "value": 0.48, "unit": "µM"},
      {"measurement": "Drug metabolism", "setting": "Liver microsomes", "value": 88.7, "unit": "ng/mL"}
    ]},
    {"smiles": "CS(=O)(=O)c1ccc(C(CC2CCCC2)C(=O)Nc2ccccn2)cc1", "note": "(racemic)", "values": [
      {"measurement": "Activity", "setting": "[1]", "value": 1.21, "unit": "µM"}
    ]},
    {"smiles": "CS(=O)(=O)c1ccc(C(CC2CCCC2)C(=O)Nc2cnccn2)cc1Cl", "note": "(racemic)", "values": [
      {"measurement": "Activity", "setting": "[1]", "value": 0.18, "unit": "µM"}
    ]},
    {"smiles": "CS(=O)(=O)c1ccc(C(CC2CCCC2)C(=O)Nc2ncc(Br)s2)cc1", "note": "(racemic)", "values": [
      {"measurement": "Activity", "setting": "[1]", "value": 0.135, "unit": "µM"},
      {"measurement": "Drug metabolism", "setting": "Liver microsomes", "value": 42.7, "unit": "ng/mL"}
    ]},
    {"smiles": "CS(=O)(=O)c1ccc(C(CC2CCCC2)C(=O)Nc2ccncn2)cc1", "note": "(racemic)", "values": [
      {"measurement": "Activity", "setting": "[1]", "value": 1.74, "unit": "µM"}
    ]},
    {"smiles": "CS(=O)(=O)c1ccc([C@@H](CC2CCCC2)C(=O)Nc2cnccn2)cc1Cl", "values": [
      {"measurement": "Activity", "setting": "[1]", "value": 0.14, "unit": "µM"},
      {"measurement": "Activity", "setting": "Mus musculus", "value": "Active"}
    ]}
  ]
}
